What all share (type): functional
In experiment [1] the test system is Staphylococcus aureus. Nature of the experiment: Antimicrobial activity against mupirocin-susceptible methicillin-resistant Staphylococcus aureus by broth microdilution method. Put shortly:
(§1)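 Clinical MRSA isolates (4,980) from 32 Canadian hospitals, 1995–2004, confirmed by multiplex PCR for mecA and nuc. Susceptibility done by broth microdilution following CLSI guidelines. Inducible clindamycin resistance in macrolide-resistant isolates detected by standardized disk approximation test. Isolates grouped as high-level mupirocin-resistant or mupirocin-susceptible. Resistance rates expressed as percentage of isolates per group.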
Background: Broth dilution looks for growth in wells or tubes with falling amounts of substance.

Experiment [2] concerns Staphylococcus aureus. In words: Antimicrobial activity against mupirocin-resistant methicillin-resistant Staphylococcus aureus by broth microdilution method. A digest of the protocol: as §1
Experiment [3] relates to Staphylococcus aureus. Nature of the experiment: Antimicrobial activity against mupirocin-susceptible methicillin-resistant Staphylococcus aureus assessed as resistant rate by broth microdilution method. A digest of the protocol:
as §1

Experiment [4] has as its system Staphylococcus aureus. Nature of the experiment: Antimicrobial activity against mupirocin-resistant methicillin-resistant Staphylococcus aureus assessed as resistant rate by broth microdilution method. A digest of the protocol:
as §1

Converted amounts (≈) assume the structure as drawn. Some results are limits rather than exact numbers.

As usually defined, the MIC is the lowest concentration found to suppress growth. High values mean a need for much substance, low ones inhibition by little substance. What is called MIC90 is an inhibitory concentration at the 90% level, which refers to growth in some studies and to a panel of isolates in others. A low value points to greater potency.

With `O=C(O)c1cn(C2CC2)c2cc(N3CCNCC3)c(F)cc2c1=O` [CIPROFLOXACIN], the MIC in the experiment on Staphylococcus aureus [1] was no more than 4 µg/mL; in the experiment with Staphylococcus aureus [2], no less than 512 µg/mL. Besides, the MIC90 against Staphylococcus aureus [1] and in the experiment on Staphylococcus aureus [2] was greater than 8 µg/mL throughout. For the same compound, the Activity with Staphylococcus aureus [3] is recorded as 90%; with Staphylococcus aureus [4], 75%.

`CCC[C@@H]1C[C@@H](C(=O)N[C@@H]([C@H]2O[C@H](SC)[C@H](O)[C@@H](O)[C@H]2O)[C@H](C)Cl)N(C)C1` [CLINDAMYCIN]: the values for the MIC against Staphylococcus aureus [1] and against Staphylococcus aureus [2] were no more than 4 µg/mL and no less than 512 µg/mL, respectively. Also, the MIC90 in the experiment with Staphylococcus aureus [1] and in the experiment on Staphylococcus aureus [2] was greater than 8 µg/mL throughout. Also, the Activity amounted to 86% in the experiment with Staphylococcus aureus [3] and 85% in the experiment on Staphylococcus aureus [4].

Consider `CC[C@H]1OC(=O)[C@H](C)[C@@H](O[C@H]2C[C@@](C)(OC)[C@@H](O)[C@H](C)O2)[C@H](C)[C@@H](O[C@@H]2O[C@H](C)C[C@H](N(C)C)[C@H]2O)[C@](C)(O)C[C@@H](C)C(=O)[C@H](C)[C@@H](O)[C@]1(C)O` [ERYTHROMYCIN], for which the MIC in the experiment with Staphylococcus aureus [1] is no more than 4 µg/mL; against Staphylococcus aureus [2] it was no less than 512 µg/mL. Besides, the MIC90 against Staphylococcus aureus [1] and against Staphylococcus aureus [2] was greater than 8 µg/mL throughout. For the same compound, the Activity came to 94% in the experiment with Staphylococcus aureus [3] and 86% in the experiment on Staphylococcus aureus [4].

For `CC(=O)O[C@H]1C[C@@]2(C)[C@@H](C[C@@H](O)[C@H]3[C@@]4(C)CC[C@@H](O)[C@@H](C)[C@@H]4CC[C@@]32C)/C1=C(\CCC=C(C)C)C(=O)O` [FUSIDIC ACID], the MIC against Staphylococcus aureus [1] was no more than 0.5 µg/mL; against Staphylococcus aureus [2], no less than 512 µg/mL. Moreover, the MIC90 in the experiment with Staphylococcus aureus [1] is 0.5 µg/mL (≈ 0.968 µM); with Staphylococcus aureus [2], greater than 8 µg/mL. Also, the figures for the Activity in the experiment with Staphylococcus aureus [3] and in the experiment with Staphylococcus aureus [4] were 4% and 21%, respectively.

In the case of `CC(=O)NC[C@H]1CN(c2ccc(N3CCOCC3)c(F)c2)C(=O)O1` [LINEZOLID], the MIC against Staphylococcus aureus [1] is no more than 4 µg/mL; in the experiment with Staphylococcus aureus [2] it was no less than 512 µg/mL. Besides, the MIC90 was found to be 1 µg/mL (≈ 2.96 µM) in the experiment on Staphylococcus aureus [1] and 2 µg/mL (≈ 5.93 µM) against Staphylococcus aureus [2]. Besides, the Activity in the experiment on Staphylococcus aureus [3] and in the experiment with Staphylococcus aureus [4] was 0% in each case.

In the case of `C/C(=C\C(=O)OCCCCCCCCC(=O)O)C[C@@H]1OC[C@H](C[C@@H]2O[C@H]2[C@@H](C)[C@H](C)O)[C@@H](O)[C@H]1O` [MUPIROCIN], the MIC is no more than 4 µg/mL against Staphylococcus aureus [1] and no less than 512 µg/mL with Staphylococcus aureus [2]. For the same compound, the MIC90 with Staphylococcus aureus [1] was 0.5 µg/mL (≈ 0.999 µM); in the experiment with Staphylococcus aureus [2] it was greater than 512 µg/mL. Also, the Activity in the experiment on Staphylococcus aureus [3] was 0%; in the experiment on Staphylococcus aureus [4], 100%.

As to `CO[C@H]1/C=C/O[C@@]2(C)Oc3c(C)c(O)c4c(O)c(c(/C=N/N5CCN(C)CC5)c(O)c4c3C2=O)NC(=O)/C(C)=C\C=C\[C@H](C)[C@H](O)[C@@H](C)[C@@H](O)[C@@H](C)[C@H](OC(C)=O)[C@@H]1C` [RIFAMPIN], the MIC in the experiment on Staphylococcus aureus [1] was no more than 4 µg/mL; in the experiment on Staphylococcus aureus [2], no less than 512 µg/mL. Also, the MIC90 with Staphylococcus aureus [1] and against Staphylococcus aureus [2] was less than 0.5 µg/mL each time. Moreover, the Activity is 2% in the experiment with Staphylococcus aureus [3] and 4% in the experiment on Staphylococcus aureus [4].

On to `CN(C)[C@@H]1C(O)=C(C(N)=O)C(=O)[C@@]2(O)C(O)=C3C(=O)c4c(O)cccc4[C@@](C)(O)[C@H]3C[C@@H]12` [TETRACYCLINE], for which the values for the MIC against Staphylococcus aureus [1] and against Staphylococcus aureus [2] were no more than 4 µg/mL and no less than 512 µg/mL, respectively. The MIC90 against Staphylococcus aureus [1] was greater than 16 µg/mL; against Staphylococcus aureus [2], less than 4 µg/mL. For the same compound, the Activity in the experiment on Staphylococcus aureus [3] was 23%; in the experiment with Staphylococcus aureus [4], 7%.

For `CN[C@H](CC(C)C)C(=O)N[C@H]1C(=O)N[C@@H](CC(N)=O)C(=O)N[C@H]2C(=O)N[C@H]3C(=O)N[C@H](C(=O)N[C@H](C(=O)O)c4cc(O)cc(O)c4-c4cc3ccc4O)[C@H](O)c3ccc(c(Cl)c3)Oc3cc2cc(c3O[C@@H]2O[C@H](CO)[C@@H](O)[C@H](O)[C@H]2O[C@H]2C[C@](C)(N)[C@H](O)[C@H](C)O2)Oc2ccc(cc2Cl)[C@H]1O` [VANCOMYCIN], the MIC with Staphylococcus aureus [1] is no more than 4 µg/mL; against Staphylococcus aureus [2], no less than 512 µg/mL. Further, the MIC90 in the experiment with Staphylococcus aureus [1] and against Staphylococcus aureus [2] was 1 µg/mL (≈ 0.69 µM) in each case. The Activity in the experiment with Staphylococcus aureus [3] and in the experiment with Staphylococcus aureus [4] was 0% each time.
